Rows were chosen to be rich in hits. Some 3.8% of all compounds tested hit in one or more screens of this group.
hERG rescue = hERG (human) protection from proarrhythmic block; CHO-hERG, FluxOR thallium flux, dofetilide IC70 present; activation (rescue from dofetilide block), less the hit threshold, % at 10 µM; 310,000 tested, 0.51% active;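 active = activation above the mean of controls blocked by dofetilide plus 5 SD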;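 also: thallium influx through hERG after potassium depolarization seen as dye fluorescence rise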
KCNQ1 block = human KCNQ1 channel inhibition | CHO-K1 KCNQ1, FluxOR thallium flux fluorescence; stronger effect = higher value | B-score at 10 µM | 310,000 tested, 1.3% active;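 active = compounds whose thallium flux B-score, printed positive for inhibition, exceeds three library SD while starting fluorescence stays within three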;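 also: channel opened by potassium depolarization with thallium stimulus after 20 min compound exposure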
Kir21 block = blocks the mouse Kir2.1 inward-rectifier potassium channel; 310,000 tested, 0.85% active; P35561; B-score at 10 µM; HEK293-Kir2.1, FluxOR thallium flux fluorescence; stronger effect = lower value;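 active = fluorescence ratio B-score at or below minus 3 SD of library scores, with starting-brightness B-score within 2 SD, cut at about -4.2 in these data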;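 also: channel flux triggered by added potassium and thallium sulfate stimulus; B-score of peak minus minimum fluorescence over baseline after thallium stimulus; more negative B-score means stronger Kir2.1 block with less thallium influx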
Target sequence (P35561 whole entry, looked up): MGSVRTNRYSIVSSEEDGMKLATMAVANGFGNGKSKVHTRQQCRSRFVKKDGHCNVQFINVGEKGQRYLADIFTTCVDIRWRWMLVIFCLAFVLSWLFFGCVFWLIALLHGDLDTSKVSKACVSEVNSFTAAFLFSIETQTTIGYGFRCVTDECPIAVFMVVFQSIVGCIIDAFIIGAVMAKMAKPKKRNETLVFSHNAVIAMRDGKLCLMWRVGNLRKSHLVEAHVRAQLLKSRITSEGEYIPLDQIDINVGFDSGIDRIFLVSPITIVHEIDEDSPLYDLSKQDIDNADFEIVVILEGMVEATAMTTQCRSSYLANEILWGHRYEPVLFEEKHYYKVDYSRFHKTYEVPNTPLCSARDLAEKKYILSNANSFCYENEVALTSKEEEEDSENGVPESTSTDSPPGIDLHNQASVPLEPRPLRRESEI
KCNK3 inh = human KCNK3 channel inhibition, primary screen | O14649 | CHO-KCNK3 thallium flux, FluxOR fluorescence; stronger effect = lower value | B-score at 10 µM | 340,000 tested, 0.84% active | AID 602410;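 active = B-score under library mean minus 4 SD, starting fluorescence ratio at most library mean plus 5 SD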;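 also: more negative B-score means stronger inhibition of thallium flux through KCNK3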
KCNQ1 pot = potentiates or activates the human KCNQ1 potassium channel. P51787. CHO-K1 KCNQ1, thallium flux FluxOR fluorescence; stronger effect = higher value. B-score at 10 µM. 310,000 tested, 0.35% active. AID 2648;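 active = fluorescence ratio B-score, a plate-corrected score, at least three library SD, with initial intensity B-score within 5 SD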
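assay system = KCNQ1-transfected CHO-K1 cells | medium = assay buffer with matched DMSO | probe or stimulus = depolarizing K+/Tl+ stimulus, K2SO4 and Tl2SO4 each 12.5 mM in 5x stock | dosing = single dose | incubation = dye 90 min, compound 20 min, room temperature | detection = kinetic FluxOR fluorescence, 10 s baseline plus 110 s post-stimulus | evaluation = ratio B score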
KCNK9 block = human KCNK9 channel inhibition. Q9NPC2. HEK293 KCNK9, FluxOR thallium flux fluorescence; stronger effect = lower value. B-score at 10 µM. 310,000 tested, 1.2% active;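 active = ratio B-score over 3 SD below the library mean, with starting fluorescence within 5 SD of its mean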;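 also: negative B-score means less thallium flux so channel inhibition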
An asterisk follows results filed as active; i = inactive; nt = no result given.

SMILES	hERG rescue	KCNQ1 block	Kir21 block	KCNK3 inh	KCNQ1 pot	KCNK9 block
N#C/C(=C\c1cccc(Oc2ccccc2)c1)C(=O)N1CCOCC1	-22	i	-13*	i	i	i
CCOC(=O)C1=C(C)N=c2s/c(=C\c3cccc(OCC(=O)O)c3)c(=O)n2C1c1ccccc1 (stereo not given)	-10	i	-0.89	i	i	i
CC(=O)Nc1cccc(OCC(=O)Nc2cccc(S(=O)(=O)N3CCCC3)c2)c1	nt	nt	nt	i	nt	nt
CCCN1C=CC(=C/C=C(\C#N)C(=O)OCC)C=C1	-30	12*	-6.4	nt	i	i
CC(C)c1ccc(/C=N/n2c(COc3ccccc3)n[nH]c2=S)cc1	-2	i	1.2	i	16*	i
CCOC(=O)C1CCN(S(=O)(=O)c2cc3c4c(c2)C(C)C(=O)N4CCC3)CC1 (stereo not given)	-5	i	-0.09	i	i	i
COc1ccccc1OCc1ccc(C(=O)N(C)c2ccccc2)o1	-6	i	0.23	i	i	i
Cc1cc(C)c[n+](-c2[nH]c(=O)sc2/C=N/N=C(\N)[S-])c1	-6	i	1.7	i	i	i
O=C(CC(CC(=O)c1ccccc1)c1ccncc1)c1ccccc1	nt	nt	nt	i	nt	nt
O=C(Nc1cc(C(F)(F)F)ccc1Cl)C(NCc1ccccc1)c1ccccc1 (stereo not given)	-21	11*	-0.39	i	i	-7.1*
CC(C)CCN1CCN(Cc2nc(-c3ccc(F)cc3)cs2)CC1CCO (stereo not given)	7.1*	i	0.04	i	i	i
COc1ccc(CNC(=O)Cc2cn(C)c3ccccc23)c(OC)c1	-8	i	-4.3*	i	i	i
Fc1ccc(NC(=S)Nc2nccs2)cc1	10*	i	1.3	i	i	i
N#CCc1ccc(NS(=O)(=O)c2ccc(C3CCCCC3)cc2)cc1	-13	i	1.8	i	i	-6.9*
CCN1/C(=C\C=C(C(C)=O)C(C)=O)Sc2ccccc21	-22	8*	-7.3	i	i	i
S=C(N/N=C/c1ccc(Br)cc1)N1CCCCC1	-5	i	2.1	i	i	i
O=C1C(Cl)=C(N2CCC(C(=O)O)CC2)C(=O)c2ccccc21	-20	6*	-0.09	i	i	i
CN1C(=O)C(CC(=O)Nc2ccc(F)cc2)N(Cc2ccco2)C1=S (stereo not given)	-5	i	-1.1	i	i	i
Cc1cc(C)cc(NC(=S)NCC2CCN(C(C)c3ccccc3)C2)c1 (stereo not given)	-17	i	-4.9*	i	i	i
COc1ccc(CN(C(=O)c2ccco2)c2ccccc2)cc1	-6	i	-4.2*	i	i	i
CCN(C(=S)NC(=O)c1ccccc1Br)C1CCCCC1	57*	i	-2.2	i	36*	i
CN(C)S(=O)(=O)c1cc([N+](=O)[O-])ccc1N1CCCCCC1	-2	i	-4.6*	i	i	i
N#Cc1cc([N+](=O)[O-])c(-n2nnc3ccccc32)c([N+](=O)[O-])c1	-24	8*	-0.09	i	i	i
CC(C)CNC(=O)c1ccccc1NC(=O)c1ccc(CSc2ccccc2)cc1	-17	7*	-0.07	i	i	i
Cn1c(O)c(N=NC(=S)Nc2ccccc2F)c2cc(S(=O)(=O)N3CCOCC3)ccc21	11*	i	1	i	i	i
SMILES	hERG rescue	KCNQ1 block	Kir21 block	KCNK3 inh	KCNQ1 pot	KCNK9 block
CC(C)Nc1nc(Oc2cccc(Cl)c2Cl)cc(C(F)(F)F)n1	-16	i	0.45	i	i	i
Cn1cc(/C=C/c2cc[n+](C)cc2)c2cc(Cl)ccc21	-32	12*	-14	i	i	i
COc1cc(F)c(S(=O)(=O)N2CCOc3ccccc32)cc1OC	-4	i	-5.3*	i	i	i
CCOc1ccc2nc(SCC(=O)NNC(=O)c3ccco3)c(C)cc2c1	1	i	-0.28	i	i	i
CC(C)Oc1ccc(CCC(=O)N/N=C/c2ccc3c(c2)OCO3)cc1	-6	i	1.5	i	i	i
Cc1nc(Nc2cccc(O)c2)c2c3c(sc2n1)CCC3	-12	i	-0.01	i	i	i
Cc1ccc(-c2cc3cccc[n+]3cc2-c2ccc(C)cc2)cc1	-29	8*	-12*	i	i	i
Cc1c(C(=O)O)cccc1-c1ccc(/C=N/n2cnnc2)o1	-8	i	-0.02	i	i	i

Assay outcomes as filed in PubChem.
